Data reported in the RNAGym collection of RNA variant scans (doi:10.1038/nmeth.2970).

B1: NELF-E aptamer (parent)
chain: CCCAACGACUGCCGAGCGAGAUUACGCUUGAGCGCCCCACUGAGGAUGCCCACGGGCGAUUGGGGCACGG

Variants of: B1
Assay: HiTS-RAP
Settings: with NELF-E (Drosophila)
In short: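 Aptamer DNA templates carrying a T7 promoter and ter site were sequenced on an Illumina GAIIx flowcell, then transcribed in situ by T7 RNA polymerase and halted by GST-Tus (30 minutes, 37°C). Clusters were imaged after 30-minute room-temperature equilibration with NELF-E-mOrange at 0.064 to 1000 nM in HEPES binding buffer, and only the first binding curve was used. Intensities were normalised to sequencing intensity and averaged per sequence. Kd came from weighted Hill fits, keeping fits with variance below 1,000,000.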

Variant | Kd [nM]
CCCAACGACUGGCGAGCAAGAUUACGCUUGAGCGCCCCACUGAGGAUGCCCACGGGCGAUUGGGGCACGG [C12G G18A] | 7.26
CCCAACGAGUGCCGAGCGAGAUUACGCUUGAGCGCCCCACUGAGGAUGCCCACGGGCGAUUGGGCCACGG [C9G G65C] | 16.4
CCCAACGACUGCCGAGCGAGAGUACGCUUGAGCGCCCCACUGAGGAUGCCCACGGGCGAGUGGGGCACGG [U22G U60G] | 7.18
CCCAACGACUGCCGAGCGAGAUUACGCUGGAGCGCCCCACUGAGGAUGCCCACGCGCGAUUGGGGCACGG [U29G G55C] | 5.81
CCCAACGACUGCCGAGCGAGAUGAUGCUUGAGCGCCCCACUGAGGAUGCCCACGGGCGAUUGGGGCACGG [U23G C25U] | 5.73
CCCAACGACUGCCGAGCGAGAUUACGCCUGAGCGCCCCACGGAGGAUGCCCACGGGCGAUUGGGGCACGG [U28C U41G] | 11.9
CCCAACGACUGCCGAGCGAGAUUACGCUCGAGCGCCCCACUGAGGAUGCCCACGGGCGAUUGGGGCACGG [U29C] | 4.9
CCCAACGACUGCCGAGCGUGAUUACGCUUGAGCGCCCCACGGAGGAUGCCCACGGGCGAUUGGGGCACGG [A19U U41G] | 4.74
CCCUACGACUGCCGAGCGAGAUUACGCUUGAGCGCCCCACAGAGGAUGCCCACGGGCGAUUGGGGCACGG [A4U U41A] | 86.3
CCCAACGACUGCGGUGCGAGAUUACGCUUGAGCGCCCCACUGAGGAUGCCCACGGGCGAUUGGGGCACGG [C13G A15U] | 6.13
CCCAACGACUGCCGAGCGAGAUUACGCUUGAGAGCCCCACUGAGGAUGCCCACGGGCGAUUGGGGCACGG [C33A] | 4.67
CCCAACGACUGCCGAGCGAGAUGACGCUUGAGCGCCCCACUGAGGAUGCCCACGGUCGAUUGGGGCACGG [U23G G56U] | 5.61
CCCAUCGACUGCCGAGCGAGAUUACGCUUGAGCGCCCCACUGAGGAUGCCCACGGGCGAUCGGGGCACGG [A5U U61C] | 85.8
CCCAACGACUGGCGAGCGAGAUUACGCUUGAGCGCCCCACUGAGGAUGCCCACGGGCGAUUUGGGCACGG [C12G G62U] | 10.8
CCCGACGUCUGCCGAGCGAGAUUACGCUUGAGCGCCCCACUGAGGAUGCCCACGGGCGAUUGGGGCACGG [A4G A8U] | 6.21
CCCAACGACUGCCGAGCGGGAUUACGCUUGAGCGCCCCACUGAGGAUGCCCACGGGCGAUAGGGGCACGG [A19G U61A] | 24.3
CCCAACGAGUGCCGAGCGAGAUUACGCUUGAGCGCCCCACUGAGGAUGCCCACGGGCGAUUGGUGCACGG [C9G G64U] | 8.07
CCCAACGACUGCCUAGGGAGAUUACGCUUGAGCGCCCCACUGAGGAUGCCCACGGGCGAUUGGGGCACGG [G14U C17G] | 6.27
CCCAACGACUGCCGAUCGAGAUUACUCUUGAGCGCCCCACUGAGGAUGCCCACGGGCGAUUGGGGCACGG [G16U G26U] | 7.33
CCCAACGACUGCCGAGCGAGAUUACGCUGGUGCGCCCCACUGAGGAUGCCCACGGGCGAUUGGGGCACGG [U29G A31U] | 6.06

Variant | Kd [nM]
CCCAACGACUGCCGACCGAGAUUACGCUUGAGCGCCCCACUGAGGAUGCCCACGGGCGAUUGGGGCACGG [G16C] | 4.81
CCCAAGGACUGUCGAGCGAGAUUACGCUUGAGCGCCCCACUGAGGAUGCCCACGGGCGAUUGGGGCACGG [C6G C12U] | 5.53
CCCAACGACUGCCAAGCGAGAUGACGCUUGAGCGCCCCACUGAGGAUGCCCACGGGCGAUUGGGGCACGG [G14A U23G] | 5.88
CCCAACGACUGGCGAGCGAGAUUACUCUUGAGCGCCCCACUGAGGAUGCCCACGGGCGAUUGGGGCACGG [C12G G26U] | 5.65
CCCAACGACUGCGGAACGAGAUUACGCUUGAGCGCCCCACUGAGGAUGCCCACGGGCGAUUGGGGCACGG [C13G G16A] | 6.87
CCCAAGGACUGCCGAGCGAGAUGACGCUUGAGCGCCCCACUGAGGAUGCCCACGGGCGAUUGGGGCACGG [C6G U23G] | 4.81
CCCAACGACUGCCGAGCGAGAUUACGCUUGAGCGCCCCACUGAGGAUGCCCACGGGCGAUUGGGGCACGU [G70U] | 5.07
CCCAACGACUGCCGAGCGAGAUUACGCUUGAGCCCCCCACUGAGGAUGCCCACGGGCGAUUGGGGCACGG [G34C] | 9.79
CCCAACGACUACCGAGCGAGAUUACGCUUGAGCGCCCCACUGAGGAUGCCCACGGGCGAUUGGGGCACGG [G11A] | 5.29
CCCAACGACUGGCGAGCGAGAUGACGCUUGAGCGCCCCACUGAGGAUGCCCACGGGCGAUUGGGGCACGG [C12G U23G] | 5.85
CCCAACGACUGCCGAAGGAGAUUACGCUUGAGCGCCCCACUGAGGAUGCCCACGGGCGAUUGGGGCACGG [G16A C17G] | 6.2
CCCAACGACUGCCUAGCGAGAUUACGCUUGAGCGCCCCACUGAGGAUGCCCACGGGCGAUCGGGGCACGG [G14U U61C] | 86.8
CCCAACGACUGCCUAGCGAGAUUACGCUUGAGCGCCCCACUGAGGAUGCCCACGGGCGAUUGAGGCACGG [G14U G63A] | 11.9
CCCAACGACUGCGGAGCGAGAUUACGCUUGAGCGCUCCACUGAGGAUGCCCACGGGCGAUUGGGGCACGG [C13G C36U] | 7.49
CCCAACGACUGCCGAGCGAGAUUACGCUUGUGCGCCCCACUGAGGAUGCCCACGGGCGAUUGGGGCACGG [A31U] | 5.92
CCCAACGACUGCGGAGCGAGAUUACGCUUGAGCGCCCCACUGAGGAUGCCCACGGGUGAUUGGGGCACGG [C13G C57U] | 6.43
CCCAACGACUGCCGAGCGGGAUUACGCUUGAGCGCCCCACGGAGGAUGCCCACGGGCGAUUGGGGCACGG [A19G U41G] | 6.27
CCCAACGGCUGCCAAGCGAGAUUACGCUUGAGCGCCCCACUGAGGAUGCCCACGGGCGAUUGGGGCACGG [A8G G14A] | 6.2
CCCAACGACUGCCGAGCGAGAUUACGCUUGAGCGCCCCACGGGGGAUGCCCACGGGCGAUUGGGGCACGG [U41G A43G] | 8.31
